Experimental data from ChEMBL document CHEMBL1129798, “Analogues of 10-deazaaminopterin and 5-alkyl-5,10-dideazaaminopterin with the 4-substituted 1-naphthoyl group in the place of 4-substituted benzoyl” (J Med Chem, 1996).

What was measured:
[1] = tested on: L1210; test: In vitro cell growth inhibitory activity against L1210 cell line; format: functional, cell-based; details: Mus musculus
[2] = tested on: HL-60; test: In vitro cell growth inhibitory activity against HL60 cell line; format: functional, cell-based; details: Homo sapiens
[3] = tested on: CCRF S-180; test: In vitro cell growth inhibitory activity against S180 cell line; format: functional, cell-based; details: Mus musculus
[4] = tested on: Mus musculus; test: Compound was compared with MTX for in vivo activity against mammary adenocarcinoma E0771 infected mice at a dose of 48 mg/kg; T/C Treated to Control; format: functional
Method in brief: (§1)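 E0771 mammary adenocarcinoma carried in mice, five mice per test group, with an untreated control group. Dosage is given in mg/kg. Average body weight change (g) and average tumor volume (mm3) were recorded at day 10. T/C is expressed relative to the control group.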

[5] = tested on: Mus musculus; test: Compound was compared with MTX for in vivo activity against mammary adenocarcinoma E0771 infected mice at a dose of 24 mg/kg; T/C Treated to Control; format: functional; method in brief: as §1

IC50 [1] [nM] | IC50 [2] [nM] | IC50 [3] [nM] | SMILES | T/C [4] [%] | T/C [5] [%]
9 | 9.8 | 29 | CCc1c(CCc2ccc(C(=O)NC(CCC(=O)O)C(=O)O)c3ccccc23)cnc2nc(N)nc(N)c12 (stereo unspecified) | – | –
1.5 | 1.1 | 1.7 | Nc1nc(N)c2nc(CCc3ccc(C(=O)NC(CCC(=O)O)C(=O)O)c4ccccc34)cnc2n1 (stereo unspecified) | 52 | 96
8.8 | 9.4 | 29 | Cc1c(CCc2ccc(C(=O)NC(CCC(=O)O)C(=O)O)c3ccccc23)cnc2nc(N)nc(N)c12 (stereo unspecified) | – | –
